# Measured values taken from publication PMC11707965 (Journal of Biomaterials Applications, 2024).
# Like-named read-outs stand apart in the source and are kept apart here.
# Key:
# [1] = tested on: Escherichia coli ATCC 25922; experiment: Broth macrodilution antimicrobial susceptibility; format: cell-based; settings: E. coli ATCC 25922; two-fold dilution from 3% boric acid / 9% zinc borate
# In short: (§1)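 Broth macrodilution run per CLSI recommendations in Cationized Mueller Hinton Broth. Ten tubes per strain held two-fold serial dilutions of boric acid (top 3%) or zinc borate (top 9%). MIC was read from the tubes. For MBC, every tube without growth was subcultured onto solid medium, and MBC was the lowest concentration giving no growth.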
# [2] = tested on: L929 (mouse fibroblast) cell line; experiment: Cytotoxicity / cell viability by MTT method; format: cell-based; settings: for IC50: read-out: IC50 dose that caused 50% decrease in cell proliferation, L929 cells, MTT
# [3] = tested on: Acinetobacter baumannii ATCC 19606; experiment: Broth macrodilution antimicrobial susceptibility; format: cell-based; settings: A. baumannii ATCC 19606; two-fold dilution from 3% boric acid / 9% zinc borate
# In short: as §1
# [4] = tested on: Streptococcus pyogenes ATCC 19615; experiment: Broth macrodilution antimicrobial susceptibility; format: cell-based; settings: S. pyogenes ATCC 19615; two-fold dilution from 3% boric acid / 9% zinc borate
# In short: as §1
# [5] = tested on: Proteus mirabilis ATCC 25933; experiment: Broth macrodilution antimicrobial susceptibility; format: cell-based; settings: P. mirabilis ATCC 25933; two-fold dilution from 3% boric acid / 9% zinc borate
# In short: as §1
# [6] = tested on: Pseudomonas aeruginosa ATCC 9027; experiment: Broth macrodilution antimicrobial susceptibility; format: cell-based; settings: P. aeruginosa ATCC 9027; two-fold dilution from 3% boric acid / 9% zinc borate
# In short: as §1
# [7] = tested on: Klebsiella pneumoniae ATCC 700603; experiment: Broth macrodilution antimicrobial susceptibility; format: cell-based; settings: K. pneumoniae ATCC 700603; two-fold dilution from 3% boric acid / 9% zinc borate
# In short: as §1
# [8] = tested on: Staphylococcus aureus ATCC 29213; experiment: Broth macrodilution antimicrobial susceptibility; format: cell-based; settings: S. aureus ATCC 29213; two-fold dilution from 3% boric acid / 9% zinc borate
# [9] = tested on: Candida albicans ATCC 10231; experiment: Broth macrodilution antimicrobial susceptibility; format: cell-based; settings: C. albicans ATCC 10231; two-fold dilution from 3% boric acid / 9% zinc borate
# In short: (§2)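 Fungal strains were tested by CLSI-based broth macrodilution in RPMI 1640. Each strain had ten tubes of two-fold serial dilutions starting at 3% boric acid or 9% zinc borate. Tubes showing no growth were plated onto solid media to find the lowest concentration without growth (MBC).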
# [10] = tested on: Aspergillus niger ATCC 16888; experiment: Broth macrodilution antimicrobial susceptibility; format: cell-based; settings: A. niger ATCC 16888; two-fold dilution from 3% boric acid / 9% zinc borate
# In short: as §2
# L929 cells = experiment: Cell migration test; format: cell-based, mouse; settings: 24 h vs 0 h
# In short: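 L929 fibroblasts (ATCC) were grown in DMEM with 10% FBS at 37°C and 5% CO₂. After the fourth passage they were seeded into 24-well plates at 2 × 10⁵ cells/ml and left 24 h to form a monolayer. Each well got one vertical scratch with a sterile pipette tip and was imaged at 0 h. Treatment followed (zinc borate 0.10–0.001 mM; boric acid 1000–0.001 mM), with re-imaging at 12 and 24 h (10x) to measure closure percentage.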
# [11] = tested on: Enterococcus faecalis ATCC 29212; experiment: Broth macrodilution antimicrobial susceptibility; format: cell-based; settings: E. faecalis ATCC 29212; two-fold dilution from 3% boric acid / 9% zinc borate
# In short: as §1
# [12] = tested on: L929 (mouse fibroblast) cell line; experiment: Antioxidant ability: protection against H2O2 oxidative stress, MTT method; format: cell-based; settings: read-out: EC50 dose, which increased the proliferative concentration by 50%, L929 cells, 0.4 mM H2O2 stress
compound,measurement,setting,value
"OB(O)O [Boric acid, Boric Acid]",MBC (%),[1],1.5%
same,MIC (%),[1],0.375%
same,Proliferative or inhibitory effect on L929 cells versus control,"[2]; 0.001 mM-1000 mM, 24th, 48th, 72nd hours, except 100 mM and 500 mM at 24th hour, 100 mM at 48th hour",no significant proliferation or inhibition was observed
same,MIC (%),[3],0.375%
same,MBC (%),[4],3%
same,MIC (%),[4],0.0058%
same,MBC (%),[5],3%
same,MIC (%),[5],0.75%
same,MBC (%),[6],no bactericidal effect
same,MIC (%),[6],0.75%
same,MIC (%),[7],0.75%
same,MBC (%),[8],0.75%
same,MIC (%),[8],0.75%
same,MBC (%),[9],0.0058%
same,MBC (%),[10],0.1875%
same,migration recovery (closure) percentage,L929 cells; 0.001 mM,86.91%
same,migration recovery (closure) percentage,L929 cells; 0.01 mM,70.81%
same,migration recovery (closure) percentage,L929 cells; 0.025 mM,81.05%
same,migration recovery (closure) percentage,L929 cells; 0.05 mM,83.57%
same,migration recovery (closure) percentage,L929 cells; 0.10 mM,77.98%
same,migration recovery (closure) percentage,L929 cells; 0.25 mM,86.54%
same,migration recovery (closure) percentage,L929 cells; 0.50 mM,80.92%
same,migration recovery (closure) percentage,L929 cells; 0.75 mM,83.24%
same,migration recovery (closure) percentage,L929 cells; 1 mM,73.18%
same,migration recovery (closure) percentage,L929 cells; 50 mM,87.55%
same,migration recovery (closure) percentage,L929 cells; 250 mM,75.56%
same,migration recovery (closure) percentage,L929 cells; 500 mM,70.05%
same,migration recovery (closure) percentage,L929 cells; 750 mM,81.62%
same,migration recovery (closure) percentage,L929 cells; 1000 mM,62.46%
same,MIC (%),[11],1.5%
Zinc borate,MBC (%),[1],0.5625%
same,MIC (%),[1],0.0351%
same,IC50,[2]; 24th hour,133 µM
same,IC50,[2]; 48th hour,197 µM
same,IC50,[2]; 72nd hour,142 µM
same,MBC (%),[3],9%
same,MIC (%),[3],1.125%
same,MBC (%),[4],0.2812%
same,MIC (%),[4],0.0175%
same,MBC (%),[5],>9%
same,MIC (%),[5],4.5%
same,MBC (%),[7],2.25%
same,MIC (%),[7],0.1406%
same,EC50,[12]; 24th hour,51 µM
same,EC50,[12]; 48th hour,15 µM
same,EC50,[12]; 72nd hour,11 µM
same,MBC (%),[8],4.5%
same,MBC (%),[9],0.0175%
same,MBC (%),[10],>9%
same,migration recovery (closure) percentage,L929 cells; 0.025 mM,88.13%
same,MBC (%),[11],>9%
same,MIC (%),[11],0.0351%
